Compound activity: PubChem, several laboratories
ABHD5 PLIN5 PPI = inhibitors of human ABHD5-perilipin-5 interaction; inhibition, % at 4 µM; actives 0.78% (n = 360,000); Split G. princeps luciferase complementation, luminescence, 4 h; Q00G26+Q8WTS1;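 active means inhibition above the mean inhibition across every tested compound plus 3 SD, cut at about 22% in these data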;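 further: 0% = DMSO only wells and the 100% control is not disclosed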
Target sequence (Q00G26 whole entry, looked up): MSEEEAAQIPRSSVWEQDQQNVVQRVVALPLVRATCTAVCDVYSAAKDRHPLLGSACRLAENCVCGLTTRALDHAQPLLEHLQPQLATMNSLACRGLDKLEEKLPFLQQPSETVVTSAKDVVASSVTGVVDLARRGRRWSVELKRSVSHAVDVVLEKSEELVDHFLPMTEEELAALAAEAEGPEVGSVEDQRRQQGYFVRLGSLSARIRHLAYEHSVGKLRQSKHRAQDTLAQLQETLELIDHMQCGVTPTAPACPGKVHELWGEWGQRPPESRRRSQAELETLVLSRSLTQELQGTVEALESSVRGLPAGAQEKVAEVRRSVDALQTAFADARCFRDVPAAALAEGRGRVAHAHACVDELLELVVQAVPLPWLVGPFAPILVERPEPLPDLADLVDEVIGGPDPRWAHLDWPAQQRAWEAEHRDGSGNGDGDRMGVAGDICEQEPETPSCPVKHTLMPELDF
Target sequence (Q8WTS1 whole entry, looked up): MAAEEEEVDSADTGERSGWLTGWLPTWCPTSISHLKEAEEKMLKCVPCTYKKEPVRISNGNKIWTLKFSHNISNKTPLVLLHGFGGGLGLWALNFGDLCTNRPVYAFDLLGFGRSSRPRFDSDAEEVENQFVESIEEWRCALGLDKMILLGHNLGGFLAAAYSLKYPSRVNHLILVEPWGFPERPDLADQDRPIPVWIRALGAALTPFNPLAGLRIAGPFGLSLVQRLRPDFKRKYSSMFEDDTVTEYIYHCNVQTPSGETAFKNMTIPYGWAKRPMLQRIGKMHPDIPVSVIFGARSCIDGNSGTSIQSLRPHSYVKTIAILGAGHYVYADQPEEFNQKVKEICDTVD
NadD block = inhibitors of Staphylococcus aureus NadD. purified NadD enzyme, colorimetric absorbance read-out. inhibition, % at 20 µM. actives 0.78% (n = 360,000). AID 602399; in the data active means inhibition above about 26%
rCAG binder = binds r(CAG) RNA repeats. r(CAG) RNA repeat, TO-PRO-1 dye displacement fluorescence. inhibition, % at 3 µM. actives 1.3% (n = 370,000). AID 651821;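 active means inhibition above the plate cutoff, the mean of all test compounds on that plate plus 3 SD, cut at about 35% in these data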;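 further: 0% = DMSO alone and 100% = 100 µM mitoxantrone as full dye displacement; higher means more dye released from RNA so lower well fluorescence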
HCV core dimer = HCV core protein dimerization inhibition. TR-FRET GST/Flag-core106 dimerization, 1536-well. inhibition, % at 5 µM. actives 0.33% (n = 300,000). AID 1899;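 active means inhibition above the mean of all tested compounds plus 3 SD, set per screening campaign, cut at about 45% in these data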
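test system = GST/Flag-tagged HCV core106 proteins | probe or stimulus = Eu donor and XL665 acceptor anti-tag antibodies | times = compound-protein-antibody incubation 4 h at 22.5 °C | signal = TR-FRET, excitation 340 nm, emission 617 and 671 nm | measure = percent inhibition of core106 dimerization signal | controls = wells lacking GST-core106 and wells with excess unlabelled core106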
ABHD5 PLIN5 conf = confirmation of human ABHD5-PLIN5 interaction inhibitors. shares compounds with ABHD5 PLIN5 PPI. biochemical ABHD5-PLIN5 interaction, luminescence. inhibition, % at 4 µM. actives 67% (n = 2,200). AID 651612; in the data active means inhibition above about 23%;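 further: 0% = DMSO vehicle wells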
HNF4 split-luc = HNF4 split-luciferase signal hit, counter-screen; inhibition, % at 4 µM; actives 77% (n = 2,200); shares compounds with ABHD5 PLIN5 PPI; HNF4 dimerization, luminescence, biochemical;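 active means mean inhibition across replicate wells exceeding the computed hit threshold, cut at about 13% in these data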;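 further: light from luciferase halves that rejoin when HNF4 fusion proteins dimerize; 0% = DMSO only wells and the 100% control is not given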
NadD conf = NadD (S. aureus) inhibition, single concentration confirmation; shares compounds with NadD block; purified S. aureus NadD, colorimetric enzyme assay; inhibition, % at 20 µM; actives 13% (n = 2,000); in the data active means inhibition mostly above about 42%, no sharp cut-off; inactive means mostly below about 42%
rCAG bind conf = r(CAG) RNA repeat binding, confirmation; shares compounds with rCAG binder; TO-PRO-1 dye displacement fluorescence; inhibition, % at 3 µM; actives 70% (n = 4,300); AID 652065;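 active means inhibition above a per-plate cutoff, the mean inhibition of sample wells plus 3 SD, cut at about 35% in these data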;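 further: loss of TO-PRO-1 fluorescence as compound displaces dye from 1x1 AA loop RNA; 0% = DMSO only wells and 100% = 100 µM mitoxantrone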
DNA CAG counter = disrupts DNA CAG TO-PRO-1 complex, flagging rCAG hits; shares compounds with rCAG binder; d(CAG) DNA oligo TO-PRO-1 dye displacement, fluorescence; inhibition, % at 3 µM; actives 94% (n = 4,300); AID 652068;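 active means inhibition above its plate's cutoff, the mean test-well inhibition plus 3 SD, cut at about 4.8% in these data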;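 further: 0% = DNA dye mix with DMSO and 100% = 100 µM mitoxantrone; hits displace the dye from DNA and so lower well fluorescence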
DNA CAG DR = DNA CAG dye complex inhibition, dose response counter-screen. shares compounds with rCAG binder. DNA CAG/GTC duplex TO-PRO-1 dye displacement fluorescence. IC50, µM. actives 20% (n = 250); in the data active means IC50 below about 10 µM
* hit, by the source's call; . = no result shown. In the library only some 2.6% were active in any assay of this set; here they are far more common.

SMILES	ABHD5 PLIN5 PPI	NadD block	rCAG binder	HCV core dimer	NadD conf	others
O=C(CCCN1C(=O)/C(=C\c2cccs2)SC1=S)Nc1ccc(O)cc1C(=O)O	-12	-6	60*	-1	.	rCAG bind conf=60*;DNA CAG counter=23*
COc1cc(-c2ccc(Nc3ccccc3C(=O)O)c(OC)c2)ccc1Nc1ccccc1C(=O)O	4	50*	93*	.	45	rCAG bind conf=86*;DNA CAG counter=59*
O=C(O)c1ccccc1NS(=O)(=O)c1cccc(-n2sc3ccccc3c2=O)c1	37*	9	72*	-2	.	ABHD5 PLIN5 conf=93*;HNF4 split-luc=115*;rCAG bind conf=74*;DNA CAG counter=34*;DNA CAG DR=7.2*
COc1ccc(S(=O)(=O)CC(=O)c2cc3cc(Br)ccc3oc2=O)cc1	33*	27	51*	0	.	ABHD5 PLIN5 conf=70*;HNF4 split-luc=53*;rCAG bind conf=48*;DNA CAG counter=23*
COc1ccc(OC)c(/C=C/C(=O)OCC(=O)Nc2nnc(-c3ccccc3)o2)c1	-10	44*	45*	.	60*	rCAG bind conf=41*;DNA CAG counter=15*
O=C(CSc1nnc(COc2ccccc2)n1-c1ccc(Cl)cc1)Nc1ccc(OCc2ccccc2)cc1	.	.	7	.	.
O=C1OC(/C=C/c2ccccc2)=NC/1=C\c1cccnc1	3	2	2	5	.
Cc1ccc(NS(=O)(=O)c2ccc(C)c(C(=O)Nc3ccc(S(=O)(=O)Nc4onc(C)c4C)cc3)c2)cc1	-11	11	64*	.	.	rCAG bind conf=70*;DNA CAG counter=35*
COc1cc(/C=C/c2ccc3c(Br)cc(Br)c(O)c3n2)ccc1O	-7	61*	39*	2	47	rCAG bind conf=39*;DNA CAG counter=20*
CCN(CC)c1ccc(S(=O)(=O)Nc2cc(Cl)ccc2Cl)cc1NC(=S)NC(=O)C1CCCC1	-17	31*	65*	34	15	rCAG bind conf=71*;DNA CAG counter=35*
N#Cc1nc(-c2ccccc2)oc1NCCCn1ccnc1	7	0	-3	-2	.
Cc1cc(C)cc(CC(=O)N2CCC2(C)C(=O)NS(=O)(=O)c2ccc(Br)cc2)c1 (centres undefined)	5	-6	23	.	.
CCc1ccc(NC(=O)C(C)OC(=O)c2ccc(NS(=O)(=O)c3ccc(C)c([N+](=O)[O-])c3)cc2)cc1 (centres undefined)	-13	45*	85*	35	46*	rCAG bind conf=82*;DNA CAG counter=48*
O=C(CN(CCc1ccccc1)S(=O)(=O)c1cccs1)N1CCOCC1	.	.	1	.	.
COc1cccc(C(=O)n2ccc3ccc(-c4ccc5ccn(Cc6ccc(C#N)cc6)c5c4)cc32)c1	.	.	24	.	.
COc1ccc(NC(=O)c2cc(-c3ccc(C)o3)nc3ccccc23)c(OC)c1	5	4	2	10	.
O=C(CSc1nc2c(cnn2-c2ccc(F)cc2)c(=O)[nH]1)N1N=C(c2cccs2)CC1c1ccc(F)cc1 (centres undefined)	-4	54*	6	.	1
COc1ccc(C(=O)NNC(=O)C2=NN(c3ccccc3)C(=O)CC2)cc1	-6	-1	-1	-5	.
CCc1nnc(NS(=O)(=O)c2ccc(NC(=S)NC(=O)/C=C/c3ccc(F)cc3)cc2)s1	-2	31*	85*	24	51*	rCAG bind conf=86*;DNA CAG counter=59*
COC(=O)[C@]12C[C@H](CC(=O)NCc3cccc(C(F)(F)F)c3)C(=O)N(Cc3ccco3)C1=C[C@H](C(C)C)O[C@@H]2C1CC1	.	.	0	.	.
COc1ccc(CNC(=O)CCNS(=O)(=O)c2ccc3[nH]c(=O)oc3c2)cc1	.	.	1	.	.
COc1cc(C#Cc2c(-c3cncn3C)n(C)c3ccc(-c4cnc(OC)nc4)cc23)cc(OC)c1	22	30*	74*	.	14	rCAG bind conf=15;DNA CAG counter=10*
Cc1cc(C)c(S(=O)(=O)/N=C2\C=C(Nc3ccc(C(=O)O)cc3)C(=O)c3ccccc32)c(C)c1	-8	31*	85*	-1	.	rCAG bind conf=81*;DNA CAG counter=50*
